Assay results published in ChEMBL document CHEMBL4002637, “Synthesis, characterization, in vitro SAR and in vivo evaluation of N,N'bisnaphthylmethyl 2-alkyl substituted imidazolium salts against NSCLC” (Bioorg Med Chem Lett, 2017).
pIC50: −log10 of the molar value. Activity calls are given as the source filed them. No cut-off for these calls is given here.

Columns and labels:
NCI-H460 [1] = assay: Antiproliferative activity against human NCI-H460 cells using 1% DMSO/water compound formulation after 72 hrs by MTT assay; format: functional, cell-based; conditions: NCI-H460, 72 h
In short: (§1)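 MTT anti-proliferation on NSCLC lines. Compounds dissolved in DMSO, diluted with water to 1% DMSO, then into growth medium (max 0.032% DMSO on cells); or dissolved in 10% (w/v) 2-HPβCD in water, then diluted (max 0.008% w/w 2-HPβCD in wells; vehicle controls at 0.008%). IC50 = concentration giving 50% loss of viability versus control cells. Cisplatin dissolved in water with stirring.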

NCI-H1975 = assay: Antiproliferative activity against human NCI-H1975 cells using 10% 2-HPbetaCD compound formulation after 72 hrs by MTT assay; format: functional, cell-based; conditions: NCI-H1975, 72 h; in short: as §1
A549 = assay: Antiproliferative activity against human A549 cells using 1% DMSO/water compound formulation after 72 hrs by MTT assay; format: functional, cell-based; conditions: A549, 72 h; in short: as §1
[2] = Solubility of the compound in 10% 2-HPbetaCD/water solution; format: physicochemical; conditions: buffer
EKVX [3] = assay: Growth inhibition of human EKVX cells assessed as cell growth at 10 uM after 24 hrs by SRB assay relative to control; format: functional; conditions: read-out: Activity
In short: (§2)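 NCI DTP one-dose screen: cells plated at density set by doubling rate, incubated overnight, then exposed to compound at 10 μM for 24 hours. Growth percentage from protein density at end versus start of experiment, relative to initial cell number.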

NCI-H23 [4] = assay: Growth inhibition of human NCI-H23 cells assessed as cell growth at 10 uM after 24 hrs by SRB assay relative to control; format: functional; conditions: NCI-H23, 24 h, read-out: Activity; in short: as §2
EKVX [5] = assay: Growth inhibition of human EKVX cells after 24 hrs by SRB assay; format: functional
HOP-62 = assay: Growth inhibition of human HOP62 cells after 24 hrs by SRB assay; format: functional; conditions: HOP-62, 24 h
NCI-H226 = assay: Growth inhibition of human NCI-H226 cells after 24 hrs by SRB assay; format: functional; conditions: NCI-H226, 24 h
NCI-H23 [6] = assay: Growth inhibition of human NCI-H23 cells after 24 hrs by SRB assay; format: functional; conditions: NCI-H23, 24 h
NCI-H460 [7] = assay: Growth inhibition of human NCI-H460 cells after 24 hrs by SRB assay; format: functional; conditions: NCI-H460, 24 h
NCI-H522 = assay: Growth inhibition of human NCI-H522 cells after 24 hrs by SRB assay; format: functional; conditions: NCI-H522, 24 h
NCI-H460 [8] = assay: Induction of apoptosis in human NCI-H460 cells assessed as blebbing at 40 uM up to 6 hrs using 1% DMSO/water compound formulation by Annexin V-FITC/propidium iodide staining based fluorescence microscopic method; format: functional, cell-based
NCI-H460 [9] = assay: Induction of apoptosis in human NCI-H460 cells assessed as blebbing at 40 uM after 14 hrs using 10% 2HPbetaCD/water compound formulation by Annexin V-FITC/propidium iodide staining based fluorescence microscopic method; format: functional, cell-based
In short: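 Annexin V-FITC/propidium iodide staining of H460 cells in 6-well plates. Compound given in 10% (w/v) 2-HPβCD aqueous solution. Imaged at 12, 14, 17 and 20 h with 20× objective as merged transmitted, green and red channels. Controls: 2-HPβCD and cisplatin, 20 h.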

NCI-H460 [10] = assay: Disruption of mitochondrial membrane potential in human NCI-H460 cells at 40 uM up to 1 hr […] by JC1/DAPI staining based confocal microscopic method; format: functional, cell-based
NCI-H460 [11] = assay: Disruption of mitochondrial membrane potential in human NCI-H460 cells at 20 uM up to 30 mins using […] by JC1/DAPI staining based confocal microscopic method; format: functional, cell-based
Mus musculus = assay: Acute toxicity in C57BL/6 mouse assessed as weight loss at 20 mg/kg, ip administered as 20% 2HPbetaCD formulation on day 1 followed by redosing with 15 mg/kg, ip on day 14 relative to control; format: organism-based; conditions: in vivo
In short: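 C57BL/6 mice given IP 100 μL of 20 mg/kg (based on 20 g mean mass) in 20% w/v 2-HPβCD on day 0, then 15 mg/kg on day 14. Vehicle mice received 2-HPβCD on days 0, 7, 14, 21, 25 and 29. Body weight, behaviour and survival monitored.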

[12] = read-out: LC50 (the source's name)

## CCc1n(Cc2ccc3ccccc3c2)cc[n+]1Cc1ccc2ccccc2c1.[Br-]
NCI-H460 [1]
  pIC50: 6.04
NCI-H1975
  pIC50: 6.25
A549
  pIC50: 5.58
[2]
  solubility: > 4400 µg/mL
EKVX [3]
  growth at 10 µM: 11.9%
NCI-H23 [4]
  growth at 10 µM: -14.6%
EKVX [5]
  GI50: 0.766 µM
  LC50: 35.8 µM
  TGI: 5.55 µM
HOP-62
  GI50: 1.42 µM
  LC50: 9.36 µM
  TGI: 3.65 µM
NCI-H226
  GI50: 1.08 µM
  LC50: 3.82 µM
  TGI: 3.82 µM
NCI-H23 [6]
  GI50: 0.396 µM
  TGI: 2.02 µM
NCI-H23 [6]; [12]
  CC50: 2.02 µM
NCI-H460 [7]
  GI50: 0.724 µM
  TGI: 2.15 µM
NCI-H460 [7]; [12]
  CC50: 2.15 µM
NCI-H522
  GI50: 0.303 µM
  TGI: 1.44 µM
NCI-H522; [12]
  CC50: 1.44 µM
NCI-H460 [8]
  Activity: Active
NCI-H460 [9]
  Activity: Active
NCI-H460 [10]
  Activity: Active
NCI-H460 [11]
  Activity: Active
Mus musculus
  Activity: 6%
